A word on the IC50: it is the concentration that gives 50% inhibition. What is called CC50 is the concentration at which the toxic effect on the cells reaches its halfway point.

The subject of data set [1] is Vaccinia virus. In words: Antiviral activity against Vaccinia virus. In kind it is functional, organism-based. To be noted: Orthopoxvirus vaccinia.
Data set [2] can be described thus: Cytotoxicity against African green monkey Vero cells assessed as […]. The settings on record: chlorocebus sabaeus. In kind it is cell-based. Put shortly:
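Uninfected Vero monolayers in DMEM with 2% serum, given 8 three-fold compound dilutions starting at 1, 10 or 100 μg ml–1. Cell viability read by neutral red uptake: dye 1.5 h, washes, lysis, OD. CC50, the concentration causing 50% cell death, calculated from OD values.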

Data set [3] relates to Vaccinia virus. In words: Antiviral activity against Vaccinia virus Copenhagen infected in African green monkey Vero cells assessed as reduction in cell survival incubated for 4 days by neutral red dye based colorimetric analysis. In kind it is functional, organism-based. To be noted: Orthopoxvirus vaccinia, 96 h.
Data set [4] in a line: Selectivity index, ratio of CC50 for African green monkey Vero cells to IC50 for Vaccinia virus Copenhagen infected in African green monkey Vero cells assessed as reduction in cell survival incubated for 4 days by neutral dye based colorimetric analysis. In kind it is toxicity. The settings on record: read-out: Ratio CC50/IC50.
Data set [5] can be described thus: Selectivity index, ratio of CC50 for African green monkey Vero cells to IC50 for Cowpox virus Grishak infected in African green monkey Vero cells assessed as reduction in cell survival incubated for 4 days by neutral dye based colorimetric analysis. It is filed as toxicity. The settings on record: read-out: Ratio CC50/IC50.
Data set [6] is described as follows: Selectivity index, ratio of CC50 for African green monkey Vero cells to IC50 for Ectromelia virus K-1 infected in African green monkey Vero cells assessed as reduction in cell survival incubated for 4 days by neutral dye based colorimetric analysis. It is filed as toxicity. The settings on record: read-out: Ratio CC50/IC50.
Another data set relates to Cowpox virus. In words: Antiviral activity against Cowpox virus Grishak infected in African green monkey Vero cells assessed as reduction in cell survival incubated for 4 days by neutral red dye based colorimetric analysis. In kind it is functional, organism-based. To be noted: 96 h.
The test system of the next data set is Ectromelia virus. Put plainly: Antiviral activity against Ectromelia virus K-1 infected in African green monkey Vero cells assessed as reduction in cell survival incubated for 4 days by neutral red dye based colorimetric analysis. To be noted: K-1, Vero, 96 h. It is filed as functional.
Data set [7] concerns Vaccinia virus. Put plainly: Antiviral activity against Vaccinia virus assessed as reduction in viral reproduction at 2 ug/ml after 3 hrs relative to control. Details: scale not given: the % may be the effect or the level left. The settings on record: dose 2 µg/ml. It is filed as functional, Orthopoxvirus vaccinia.
For data set [8], the system named is Vaccinia virus. In words: Antiviral activity against Vaccinia virus assessed as reduction in viral reproduction at 2 ug/ml relative to control. In kind it is functional, Orthopoxvirus vaccinia. Also on record: scale not given: the % may be the effect or the level left. The settings on record: dose 2 µg/ml.

For `CC1(C)[C@H]2CC[C@]1(C)[C@H](OC(=O)CCN1CCOCC1)C2`, the IC50 in the data set on Vaccinia virus [1] came out at 3.5 µM.

`CC1CCN(CC(=O)N[C@@H]2C[C@H]3CC[C@]2(C)C3(C)C)CC1` returned an IC50 in the data set on Vaccinia virus [1] of 2.5 µM.

Turning to `C=C(C)[C@@H]1CC=C(CNC(=O)C23CC4CC(CC(C4)C2)C3)CC1`, the CC50 in data set [2] stood at 319 µM. For the same compound, the IC50 with Vaccinia virus [3] is 12.3 µM. Moreover, the selectivity ratio at 96 h in data set [4] is 26.

For `CC1(C)[C@H]2CC[C@](C)(C2)[C@H]1NC(=O)C12CC3CC(CC(C3)C1)C2`, the CC50 in [2] was 317 µM. The IC50 with Vaccinia virus [3] stood at 14.4 µM. Moreover, the selectivity ratio at 96 h in data set [4] worked out at 22.

For the compound `CC1=CC[C@H](CCNC(=O)C2C3CC4CC(C3)CC2C4)C1(C)C` (some centres undefined), the CC50 in data set [2] came to 317 µM. Further, in the data set on Vaccinia virus [3], the IC50 was found to be 2.6 µM. In addition, in [4], the selectivity ratio at 96 h was 122.

`CC1(C)[C@H]2CC=C(CNC(=O)C3C4CC5CC(C4)CC3C5)[C@@H]1C2` (some centres undefined): the CC50 in data set [2] was 1230 µM. In addition, the figures for the selectivity ratio at 96 h in data set [5], in data set [6] and in data set [4] were 82, 97 and 267, respectively. Besides, the results for the IC50 in the data set with Vaccinia virus [3], in the data set with Cowpox virus and with Ectromelia virus were 4.6 µM, 15 µM and 12.6 µM, respectively.

For `CC(C)=CCCC(C)CC(=O)NC1C2CC3CC(C2)CC1C3` (centres undefined), the CC50 in data set [2] was found to be 330 µM. Further, in the data set on Vaccinia virus [3], the IC50 came to 14.8 µM. In addition, the selectivity ratio at 96 h in [4] was found to be 22.

On to `O=C1Nc2ccccc2/C1=N\NC(=S)NC1C2CC3CC(C2)CC1C3` (centres undefined), for which the Activity in the data set with Vaccinia virus [7] was determined as 42%.

Consider `CC(C)=CCC[C@H](C)CCNC(=O)C12CC3CC(CC(C3)C1)C2`, for which the CC50 in data set [2] worked out at 18.1 µM. The IC50 with Vaccinia virus [3] was found to be 3.6 µM. In [4], the selectivity ratio at 96 h was determined as 5.

Take `CC1=CC[C@H](CCNC(=O)C23CC4CC(CC(C4)C2)C3)C1(C)C`: the CC50 in [2] was found to be 317 µM. The IC50 in the data set with Vaccinia virus [3] was determined as 2.5 µM. Moreover, the selectivity ratio at 96 h in [4] was found to be 126.

For `CC(C)=CCC/C(C)=C/CNC(=O)C12CC3CC(CC(C3)C1)C2`, the CC50 in data set [2] worked out at 18.9 µM. Also, the IC50 with Vaccinia virus [3] turned out to be 5.9 µM. For the same compound, the selectivity ratio at 96 h in data set [4] worked out at 3.

With `CC(C)=CCCC(C)CC(=O)NC12CC3CC(CC(C3)C1)C2` (centres undefined), in [2], the CC50 was 37 µM. For the same compound, in the data set on Vaccinia virus [3], the IC50 stood at 3.1 µM. Moreover, in data set [4], the selectivity ratio at 96 h is 12.

Regarding `CC(C)=CCC/C(C)=C\CNC(=O)C12CC3CC(CC(C3)C1)C2`, the CC50 in [2] was determined as 12.9 µM.

Regarding `CC1(C)[C@H]2CC=C(CCNC(=O)C3C4CC5CC(C4)CC3C5)[C@@H]1C2` (some centres undefined), the CC50 in [2] stood at 372 µM. Besides, the figures for the selectivity ratio at 96 h in data set [5], in [6] and in data set [4] were 30, 39 and 85, respectively. Further, the IC50 in the data set with Vaccinia virus [3] came out at 4.4 µM; with Cowpox virus, 12.5 µM; in the data set with Ectromelia virus, 9.5 µM.

Consider `CC1(C)[C@H]2CC=C(CCNC(=O)C34CC5CC(CC(C5)C3)C4)[C@@H]1C2`, for which the CC50 in [2] stood at 750 µM. Also, the selectivity ratio at 96 h in data set [5] stood at 183; in data set [6], 469; in [4] it was 417. Besides, the values for the IC50 in the data set with Vaccinia virus [3], in the data set on Cowpox virus and in the data set on Ectromelia virus were 1.8 µM, 4.1 µM and 1.6 µM, respectively.

Consider `CC1(C)[C@@H]2CC[C@@]1(CS(=O)(=O)NC1C3CC4CC(C3)CC1C4)C(=O)C2` (some centres undefined), for which the CC50 in [2] turned out to be 95.8 µM. In addition, in the data set with Vaccinia virus [3], the IC50 stood at 0.6 µM. For the same compound, the selectivity ratio at 96 h in data set [4] came to 160.

For `CC1(C)[C@@H]2CC[C@@]1(C)[C@H](NC(=O)C13CC4CC(CC(C4)C1)C3)C2`, the CC50 in data set [2] amounted to 317 µM. Besides, the IC50 in the data set on Vaccinia virus [3] amounted to 10.6 µM. Besides, the selectivity ratio at 96 h in data set [4] turned out to be 30.

As to `CC(C)CCCC(C)CCNC(=O)C1C2CC3CC(C2)CC1C3` (centres undefined), the CC50 in data set [2] amounted to 13.7 µM. For the same compound, in the data set on Vaccinia virus [3], the 50% inhibitory concentration (IC50) worked out at 2.8 µM. Besides, the selectivity ratio at 96 h in data set [4] was determined as 5.

As for `CC1(C)[C@H]2CC=C(C(=O)NC3C4CC5CC(C4)CC3C5)[C@@H]1C2` (some centres undefined), the CC50 in [2] was determined as 812 µM. Besides, the selectivity ratio at 96 h worked out at 113 in data set [5], 477 in [6] and 325 in data set [4]. Besides, the IC50 in the data set with Vaccinia virus [3] came to 2.5 µM; in the data set on Cowpox virus, 7.2 µM; in the data set with Ectromelia virus it was 1.7 µM.

Take `O=C(NC12CC3CC(CC(C3)C1)C2)C(c1ccccc1)c1ccccc1`: in the data set on Vaccinia virus [8], the Activity worked out at 72%.

On to `CC1(C)[C@H]2CC=C(CNC(=O)C34CC5CC(CC(C5)C3)C4)[C@@H]1C2`, for which the CC50 in data set [2] was 1910 µM. Also, the selectivity ratio at 96 h in data set [5] was 406; in data set [6], 707; in data set [4], 1120. In addition, the results for the IC50 in the data set with Vaccinia virus [3], with Cowpox virus and with Ectromelia virus were 1.7 µM, 4.7 µM and 2.7 µM, respectively.

As for `CC1(C)[C@H]2CC=C(C(=O)NC34CC5CC(CC(C5)C3)C4)[C@@H]1C2`, the CC50 in data set [2] amounted to 7.9 µM. The IC50 in the data set on Vaccinia virus [3] is 0.7 µM. Further, in data set [4], the selectivity ratio at 96 h was found to be 11.

In the case of `CC(C)CCCC(C)CCNC(=O)C12CC3CC(CC(C3)C1)C2` (centres undefined), in data set [2], the CC50 was 17.3 µM.

`CC1(C)[C@@H]2CC[C@@]1(CS(=O)(=O)NC13CC4CC(CC(C4)C1)C3)C(=O)C2`: in [2], the CC50 turned out to be 164 µM. For the same compound, the IC50 with Vaccinia virus [3] is 2.3 µM. For the same compound, the selectivity ratio at 96 h in [4] came to 71.

As to `O=C(NN1C(=O)C2C3C=CC(C4CC34)C2C1=O)c1ccc(C(F)(F)F)cc1` (centres undefined), in [2], the CC50 was found to be 1280 µM. In addition, the IC50 with Vaccinia virus [3] came to 0.01 µM. In addition, the selectivity ratio at 96 h in data set [4] was 128000.

For `Nc1ccn(C[C@@H](CO)OCP(=O)(O)O)c(=O)n1` [CIDOFOVIR], the selectivity ratio at 96 h in data set [4] was found to be 12.

The record behind these values is ChEMBL document CHEMBL4699424, “New chemical agents based on adamantane-monoterpene conjugates against orthopoxvirus infections” (RSC Med Chem, 2020).
